# In the library only some 1.5% were active in any assay of this set; here they are far more common.
# CRFR2-BP antag = antagonists of CRF-BP/CRF-R2 complex, primary screen, cell-based, HEK293, calcium dye fluorescence, uHTS. CRF-induced calcium fluorescence. inhibition, % at 11.8 µM. 350,000 compounds, 0.59% hits. AID 588475, 2011;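 active means inhibition of the ligand-induced calcium signal above about 50% at the single tested concentration, limit read from the data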
# S100A4 MyoIIA = inhibitors of S100A4-myosin IIA peptide binding, primary screen, biochemical, fluorescence polarization, TAMRA-MyoIIA peptide. 360,000 compounds, 0.14% hits. inhibition, % at 10.7 µM. Protein S100-A4 (Homo sapiens), P26447. AID 652163, 2013;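 active means mean inhibition of at least 70% across replicates, with every replicate also reaching that level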
# Target sequence (P26447 whole entry, looked up): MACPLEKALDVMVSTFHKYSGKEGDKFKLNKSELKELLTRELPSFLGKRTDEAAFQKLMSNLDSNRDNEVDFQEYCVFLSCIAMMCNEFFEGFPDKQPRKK
#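 Material: S100A4 monomer protein | Medium: HEPES pH 7.2 with CaCl2, KCl, NaCl, DTT, Triton | Reagent: Labelled myosin peptide probe, 5 nM | Doses: One dose per compound | Times: 5 min incubation before reading | Benchmarks: Neutral control DMSO, positive control TFP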
# PKA-R2B act = activators of PKA-R2B holoenzyme, primary screen, biochemical, fluorescence polarization, Cy5-IP20, human; 340,000 compounds, 0.079% hits; cAMP-dependent protein kinase catalytic subunit beta (Homo sapiens) + cAMP-dependent …; activation, % at 11.4 µM; PKA-R2B holoenzyme dissociation; R2B truncated from residue 108, S112A mutant; 0% DMSO only, 100% 113 µM cGMP; AID 504700, 2011;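 active means activation above a cutoff set at the mean over all compounds plus 3 SD, cut at about 18% in these data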;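 further: higher means more holoenzyme dissociation and a rise in polarization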
# Target sequence (P31323 whole entry, looked up, other chains not shown, the tested form may be a part): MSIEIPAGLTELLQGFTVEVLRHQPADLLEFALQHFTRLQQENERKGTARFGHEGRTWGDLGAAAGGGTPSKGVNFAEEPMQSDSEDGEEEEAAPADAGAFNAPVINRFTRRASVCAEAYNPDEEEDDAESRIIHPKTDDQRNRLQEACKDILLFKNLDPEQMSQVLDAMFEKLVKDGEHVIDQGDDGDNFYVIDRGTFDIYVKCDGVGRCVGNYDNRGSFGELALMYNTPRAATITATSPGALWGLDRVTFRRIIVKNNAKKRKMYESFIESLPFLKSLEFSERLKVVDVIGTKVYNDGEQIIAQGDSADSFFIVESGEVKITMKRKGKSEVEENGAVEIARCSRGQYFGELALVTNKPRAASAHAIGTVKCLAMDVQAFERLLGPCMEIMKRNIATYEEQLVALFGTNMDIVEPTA
# SIRT5 inh = SIRT5 desuccinylase inhibitors, primary screen, biochemical, fluorescence imaging, single point, set 5 | inhibition, % at 15 µM | 330,000 compounds, 1.1% hits | Purified SirT5, succinyl-peptide AMC, trypsin-coupled fluorescence; in the data active means inhibition above about 15%
# PKA-R1A activ = activators of PKA-R1A holoenzyme, primary screen, biochemical, fluorescence polarization, Cy5-IP20, bovine R1A, mouse PKAc; cAMP-dependent protein kinase type I-alpha regulatory subunit (Bos taurus) + …; PKA-R1A dissociation; scaled: DMSO 0%, 113 µM cGMP 100%; activation, % at 11.4 µM; 340,000 compounds, 0.083% hits;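 active means percent activation above the mean of all tested compounds plus 3 SD, cut at about 19% in these data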;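 further: higher means more PKAc released from R1A so a rise in polarization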
# * marks the source's active call; other numbers are inactive results; . = no result given; ! = repeats disagree.
SMILES,CRFR2-BP antag,S100A4 MyoIIA,PKA-R2B act,SIRT5 inh,PKA-R1A activ
C#Cc1ccc([C@H]2C=C(C(=O)NCc3ccccc3)O[C@@H](OCC)[C@@H]2CCCO)cc1,-3,-2,1,21*!,-6
COc1cccc(S(=O)(=O)N(C)C[C@@H]2Oc3cc(C#CCC(C)C)ccc3S(=O)(=O)N([C@H](C)CO)C[C@H]2C)c1,.,6,.,9,.
COC(=O)c1ccc2nc(-c3ccc(OC)c(OC)c3)c(Cc3ccccc3C(F)(F)F)n2c1,.,-2,.,22*,.
C[C@@H]1CN([C@H](C)CO)S(=O)(=O)c2ccc(C#CC3CCCC3)cc2O[C@H]1CN(C)C(=O)Nc1cc(F)ccc1F,.,-2,.,15*,.
O=C(NCc1cccc(F)c1)[C@@H]1[C@@H](CO)[C@@H]2Cn3c(ccc(-c4ccncc4)c3=O)[C@H]1N2CC1CC1,.,-1,.,-6,.
CO[C@@H]1CN(C)C(=O)c2ccc(NC(=O)Nc3ccc(C(F)(F)F)cc3)cc2OC[C@@H](C)NC[C@@H]1C,.,-12,.,.,.
COc1ccc(S(=O)(=O)N(C)C[C@H]2OCCCC[C@H](C)Oc3ccc(NC(=O)Nc4ccc(C(F)(F)F)cc4)cc3C(=O)N([C@H](C)CO)C[C@@H]2C)cc1,.,-11,.,-1,.
C[C@@H]1CN([C@H](C)CO)C(=O)c2cc(NC(=O)c3ccncc3)ccc2O[C@@H]1CN(C)CC1CCCCC1,.,16,.,10,.
C[C@H](O)C#Cc1cnc2c(c1)C(=O)N([C@H](C)CO)C[C@@H](C)[C@@H](CN(C)Cc1ccccn1)O2,.,1,.,1,.
CC(CC(=O)Nc1ccc2c(c1)c(=O)n(C)n2-c1ccc2ccccc2c1)C(F)(F)F (stereo not drawn),.,1,.,21*,.
Cc1ccccc1Cn1c(=O)sc2ccccc2c1=O,56*,3,7,1,-5
Cc1noc(C)c1S(=O)(=O)N1CCC(C(=O)N2CCN(c3ccc(Cl)cc3)CC2)CC1,58*,.,-7,.,-1
CNC(=O)CSc1nc2cccnc2n1C1CCCCC1,-22,-12,-3,-3,-6
O=C(C[C@H]1CC[C@H]2[C@@H](COC[C@H](O)CN2Cc2ccc(Cl)cc2)O1)NCc1ccccc1Cl,.,27,.,-2,.
COc1ccc(CN(C)C[C@H]2Oc3ccc(NC(=O)CCCCCC(=O)Nc4ccccc4N)cc3CC(=O)N([C@@H](C)CO)C[C@H]2C)cc1,.,2,.,.,.
O=C(Nc1cc(C(=O)N2CCCC2)ccc1N1CCCC1)c1ccccc1F,3,.,-4,.,4
C[C@@H]1CN([C@H](C)CO)C(=O)c2cc(C#Cc3ccccc3)cnc2O[C@H]1CN(C)C(=O)CCN1CCCCC1,.,-18,.,10,.
CCCCc1c(-c2ccccc2F)ncn1CCc1ccccc1OC,.,-4,.,28*,.
CC(C)NC(=O)N1[C@@H](CO)[C@@H](c2ccccc2)C12CN(C(=O)Cc1ccccc1)C2,.,7,.,3,.
COC(=O)c1ccc(C)c(NC(=O)CCSc2ccc(Cl)cc2)c1,10,.,-8,.,-8
COc1ccc(S(=O)(=O)NCC2CCCN(Cc3cccc(C(C)=O)c3)C2)cc1 (stereo not drawn),5,87*,9,-1,-1
COc1ccccc1NC(=O)/C=C/c1ccc(OC)c(S(=O)(=O)N2CCOCC2)c1,-2,-3,-9,0,-12
C[C@@H]1CN([C@@H](C)CO)C(=O)Cc2cc(NC(=O)Cc3cn(C)c4ccccc34)ccc2O[C@@H]1CN(C)Cc1ccc(-c2ccccc2)cc1,.,-2,.,15*,.
COc1cc(C2C(C(=O)c3ccc(C)o3)=C(O)C(=O)N2c2cc(C)on2)cc(Br)c1O (stereo not drawn),-18,-7,7,0,4
C#CCOCCOCCOCCNc1nc(N2CCN(C(=O)Cn3cc(CCO)nn3)CC2)nc(N2CCN(C(=O)[C@H](CCCCN)n3cc(CC(C)O)nn3)CC2)n1 (stereo partly drawn),53*,3,4,.,-2
SMILES,CRFR2-BP antag,S100A4 MyoIIA,PKA-R2B act,SIRT5 inh,PKA-R1A activ
CN(/N=C/c1ccc(Cl)cc1)c1ncc(Cl)cc1C(F)(F)F,-25,-9,9,0,-2
COc1cc(/C=C2\C(=N)N3N=C(S(C)(=O)=O)SC3=NC2=O)cc(OC)c1OCCOc1ccc(C)cc1,38,0,-1,20*,-6
CCCC#Cc1cnc2c(c1)C(=O)N([C@H](C)CO)C[C@H](C)[C@@H](CN(C)C(=O)c1ccc(F)cc1)O2,.,-2,.,-1,.
CCCC(=O)Nc1ccc2c(c1)OC[C@H](C)N(C(=O)c1ccncc1)C[C@@H](C)[C@H](OC)CN(C)C2=O,.,1,.,-2,.
c1ccc(Nc2cccc3c(Nc4ccccc4)cccc23)cc1,-13,-15,1,-8,-5
CCNC(=O)[C@H]1N[C@H]2c3ccc(-c4cccc(C(=O)N(C)C)c4)c(=O)n3C[C@H]2[C@@H]1CO,.,83*,.,-10,.
CCOc1ccc(/C=C(\C#N)C(=O)NC2CC2)c(OCC)c1,80*,0,5,0,4
CCOc1c(OC(C)=O)ccc(/C=C/c2ccc3cccc(OC(C)=O)c3n2)c1[N+](=O)[O-],1,3,-9,-1,-8
C[C@H]1CN([C@@H](C)CO)C(=O)c2cc(NC(=O)Cc3cn(C)c4ccccc34)ccc2O[C@H]1CN(C)Cc1ccc(C(=O)Nc2ccccc2N)cc1,.,-6,.,20*,.
CCN(CC)c1ccc(/C=C/c2ccc3ccc(OC)cc3[n+]2CC)cc1,4,100*,1,0,-1
N#Cc1c(SCC(=O)Nc2nncs2)sc2c(O)cc(=O)[nH]c12,-10,-6,-3,43*,8
COc1ccc(OCc2cccc(C(=O)NN)c2)cc1,-5,4,-5,.,-8
O=C(Cc1ccncc1)NCC[C@@H]1CC[C@@H](NS(=O)(=O)c2ccccc2Cl)[C@H](CO)O1,.,11,.,0,.
Cc1ccc(S(=O)(=O)N(C)C[C@H]2OCc3cn(nn3)CCCC(=O)N([C@@H](C)CO)C[C@@H]2C)cc1,0,2,-1,20*!,-6
O=C(CN1CCOCC1)N[C@@H]1CC[C@H](CCn2cc(C3CC3)nn2)O[C@@H]1CO,.,-39,.,-9,.
C[C@@H]1CCCCO[C@H](CN(C)C(=O)Nc2ccc(F)cc2)[C@@H](C)CN([C@H](C)CO)C(=O)c2cc(NC(=O)Nc3ccc(C(F)(F)F)cc3)ccc2O1,.,-7,.,0,.
COc1ccc(-c2cccc(NS(=O)(=O)c3cccc([N+](=O)[O-])c3)c2)nn1,58*,15,-1,-1,-11
COCC(=O)Nc1ccc2c(c1)C(=O)N(C)[C@H]1CC[C@H](CC(=O)NCC(F)(F)F)O[C@@H]1CO2,.,3,.,-4,.

# Source: PubChem (several laboratories)
